{"source": "paper PMC3923374", "about": "(Analytical biochemistry, 2013)", "key": {"sigma-2 receptor": {"molecular_target": "T1, sigma-2 receptor (Rattus norvegicus, UniProt Q5U3Y7)", "T1 sequence (Q5U3Y7 1-176)": "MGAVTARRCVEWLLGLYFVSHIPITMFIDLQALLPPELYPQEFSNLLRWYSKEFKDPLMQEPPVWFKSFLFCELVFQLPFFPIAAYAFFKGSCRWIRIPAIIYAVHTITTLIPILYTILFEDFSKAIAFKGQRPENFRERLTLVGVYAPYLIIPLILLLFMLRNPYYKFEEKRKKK", "test": "radioligand competition with [3H]RHM-1 in rat liver membranes", "assay_type": "binding", "settings": "read-out: Ki for sigma-2 receptors", "outline": "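Rat liver membrane homogenate (~300 μg protein) in 50 mM Tris-HCl, pH 8.0, incubated 60 min at 25°C with 1 nM [³H]RHM-1 (80 Ci/mmol) and test compound at 0.1 nM–10 μM. Stopped with cold 10 mM Tris-HCl/150 mM NaCl, pH 7.4, filtered onto glass-fiber filters presoaked 1 h in 50 mM Tris-HCl, washed three times ice-cold, scintillation counted. Nonspecific binding: 10 μM haloperidol.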"}, "sigma-1 receptor": {"molecular_target": "sigma-1 receptor (Cavia porcellus, UniProt Q60492)", "sequence (Q60492 whole entry)": "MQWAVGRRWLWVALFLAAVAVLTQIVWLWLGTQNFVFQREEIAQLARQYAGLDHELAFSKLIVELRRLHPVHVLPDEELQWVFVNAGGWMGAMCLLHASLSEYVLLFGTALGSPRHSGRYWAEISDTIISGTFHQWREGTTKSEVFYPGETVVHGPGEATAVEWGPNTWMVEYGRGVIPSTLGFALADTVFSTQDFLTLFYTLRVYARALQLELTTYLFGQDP", "test": "radioligand competition with [3H]", "assay_type": "binding", "settings": "read-out: Ki for sigma-1 receptors"}}, "data": [{"smiles": "O[C@@H](CN1[C@@H]2CC[C@H]1CC(c1ccccc1)C2)c1cccc(Br)c1", "note": "(some centres unmarked) [RHM-138]", "values": [{"measurement": "Ki", "setting": "sigma-2 receptor", "value": 12.3, "unit": "nM"}, {"measurement": "Ki", "setting": "sigma-1 receptor", "value": 544, "unit": "nM"}]}]}
